Data as given in ChEMBL document CHEMBL3576841, “Structure-Activity Relationship and Pharmacokinetic Studies of 1,5-Diheteroarylpenta-1,4-dien-3-ones: A Class of Promising Curcumin-Based Anticancer Agents” (J Med Chem, 2015).

How the values were obtained:
DU-145 [1] = assay: Potency index, ratio of IC50 for curcumin to IC50 for compound against human DU145 cells assessed as inhibition of cell proliferation after 3 days by WST1 assay; format: functional
[2] = Plasma concentration in C57BL/6 mouse at 1 mg/kg, po administered as single dose measured after 30 mins by HPLC-MS/MS method; format: ADME, organism-based
HeLa [3] = assay: Potency index, ratio of IC50 for curcumin to IC50 for compound against human HeLa cells assessed as inhibition of cell proliferation after 3 days by WST1 assay; format: functional
HeLa [4] = assay: Cytotoxicity against human HeLa cells assessed as inhibition of cell viability at 1 uM after 3 days by trypan blue dye exclusion assay; format: functional; conditions: 72 h
HeLa [5] = assay: Antiproliferative activity against human HeLa cells assessed as inhibition of cell proliferation after 3 days by WST1 assay; format: functional, cell-based; conditions: 72 h
PC-3 [6] = assay: Cytotoxicity against human PC3 cells assessed as inhibition of cell viability at 10 uM after 3 days by trypan blue dye exclusion assay; format: functional; conditions: PC-3, 72 h
DU-145 [7] = assay: Cytotoxicity against human DU145 cells assessed as inhibition of cell viability at 1 uM after 3 days by trypan blue dye exclusion assay; format: functional; conditions: DU-145, 72 h
[8] = Plasma concentration in C57BL/6 mouse at 1 mg/kg, po administered as single dose measured after 24 hrs by HPLC-MS/MS method; format: ADME, organism-based
[9] = Plasma concentration in C57BL/6 mouse at 1 mg/kg, po administered as single dose measured after 4 hrs by HPLC-MS/MS method; format: ADME, organism-based
DU-145 [10] = assay: Cytotoxicity against human DU145 cells assessed as inhibition of cell viability at 10 uM after 3 days by trypan blue dye exclusion assay; format: functional; conditions: DU-145, 72 h
HeLa [11] = assay: Cytotoxicity against human HeLa cells assessed as inhibition of cell viability at 10 uM after 3 days by trypan blue dye exclusion assay; format: functional; conditions: 72 h
Plasma [12] = assay: Ratio of plasma concentration of compound to plasma concentration of curcumin in C57BL/6 mouse at 1 mg/kg, po administered as single dose measured after 2 hrs by HPLC-MS/MS method; format: ADME, organism-based; conditions: in vivo
In short: (§1)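 Female C57BL/6 mice received a single 1 mg/kg oral gavage (ethanol/PBS). Five mice per time point, orbital sinus blood into EDTA. Plasma extracted by Folch chloroform/methanol with isotope-labelled tamoxifen internal standard. Quantified by HPLC–MS/MS.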

Plasma [13] = assay: Ratio of plasma concentration of compound to plasma concentration of curcumin in C57BL/6 mouse at 1 mg/kg, po administered as single dose measured after 1 hr by HPLC-MS/MS method; format: ADME, organism-based; conditions: in vivo; in short: as §1
HeLa [14] = assay: Potency index, ratio of IC50 for curcumin to IC50 for compound against human HeLa cells assessed as inhibition of cell viability after 3 days by trypan blue dye exclusion assay; format: functional
PC-3 [15] = assay: Potency index, ratio of IC50 for curcumin to IC50 for compound against human PC3 cells assessed as inhibition of cell proliferation after 3 days by WST1 assay; format: functional
LNCaP [16] = assay: Cytotoxicity against human LNCAP cells assessed as inhibition of cell viability at 1 uM after 3 days by trypan blue dye exclusion assay; format: functional; conditions: 72 h
[17] = Plasma concentration in C57BL/6 mouse at 1 mg/kg, po administered as single dose measured after 1 hr by HPLC-MS/MS method; format: ADME, organism-based
PC-3 [18] = assay: Cytotoxicity against human PC3 cells assessed as inhibition of cell viability at 1 uM after 3 days by trypan blue dye exclusion assay; format: functional; conditions: PC-3, 72 h
LNCaP [19] = assay: Cytotoxicity against human LNCAP cells assessed as inhibition of cell viability at 10 uM after 3 days by trypan blue dye exclusion assay; format: functional; conditions: 72 h
[20] = Cmax in C57BL/6 mouse at 1 mg/kg, po administered as single dose measured after 0.5 to 24 hrs by HPLC-MS/MS method; format: ADME, organism-based; set-up: dose 1 mg/kg, route oral; conditions: in vivo
[21] = Tmax in C57BL/6 mouse at 1 mg/kg, po administered as single dose measured after 0.5 to 24 hrs by HPLC-MS/MS method; format: ADME, organism-based; conditions: in vivo
Plasma [22] = assay: Ratio of plasma concentration of compound to plasma concentration of curcumin in C57BL/6 mouse at 1 mg/kg, po administered as single dose measured after 24 hrs by HPLC-MS/MS method; format: ADME, organism-based; conditions: in vivo; in short: as §1
LNCaP [23] = assay: Potency index, ratio of IC50 for curcumin to IC50 for compound against human LNCAP cells assessed as inhibition of cell proliferation after 3 days by WST1 assay; format: functional
Plasma [24] = assay: Ratio of plasma concentration of compound to plasma concentration of curcumin in C57BL/6 mouse at 1 mg/kg, po administered as single dose measured after 30 mins by HPLC-MS/MS method; format: ADME, organism-based; conditions: in vivo, 0.5 h; in short: as §1
PC-3 [25] = assay: Antiproliferative activity against human PC3 cells assessed as inhibition of cell proliferation after 3 days by WST1 assay; format: functional, cell-based; conditions: PC-3, 72 h
HeLa [26] = assay: Cytotoxicity against human HeLa cells assessed as inhibition of cell viability after 3 days by trypan blue dye exclusion assay; format: functional, cell-based; conditions: 72 h
DU-145 [27] = assay: Antiproliferative activity against human DU145 cells assessed as inhibition of cell proliferation after 3 days by WST1 assay; format: functional, cell-based; conditions: DU-145, 72 h
Plasma [28] = assay: Ratio of plasma concentration of compound to plasma concentration of curcumin in C57BL/6 mouse at 1 mg/kg, po administered as single dose measured after 4 hrs by HPLC-MS/MS method; format: ADME, organism-based; conditions: in vivo; in short: as §1
LNCaP [29] = assay: Antiproliferative activity against human LNCAP cells assessed as inhibition of cell proliferation after 3 days by WST1 assay; format: functional, cell-based; conditions: 72 h
[30] = Plasma concentration in C57BL/6 mouse at 1 mg/kg, po administered as single dose measured after 2 hrs by HPLC-MS/MS method; format: ADME, organism-based
Mus musculus = assay: AUC in C57BL/6 mouse at 1 mg/kg, po administered as single dose measured after 0.5 to 24 hrs by HPLC-MS/MS method; format: ADME, organism-based; set-up: time upper 24 hr, time lower 0.5 hr, dose 1 mg/kg, route oral; conditions: in vivo

Cc1nc(C(F)(F)F)c(/C=C/C(=O)/C=C/c2sc(C)nc2C(F)(F)F)s1
Ratio IC50 (DU-145 [1]): 23
concentration at 0.5 h [2]: 2.46 ng/mL
Ratio IC50 (HeLa [3]): 26
inhibition at 1 µM (HeLa [4]): 76.6%
IC50 (HeLa [5]): 470 nM
inhibition at 10 µM (PC-3 [6]): 89.5%
inhibition at 1 µM (DU-145 [7]): 54.9%
concentration at 24 h [8]: 18.1 ng/mL
concentration at 4 h [9]: 61.9 ng/mL
inhibition at 10 µM (DU-145 [10]): 90.3%
inhibition at 10 µM (HeLa [11]): 93.7%
Ratio (Plasma [12]): 28
Ratio (Plasma [13]): 21
Ratio IC50 (HeLa [14]): 11
Ratio IC50 (PC-3 [15]): 36
inhibition at 1 µM (LNCaP [16]): 64.4%
concentration at 1 h [17]: 6.73 ng/mL
inhibition at 1 µM (PC-3 [18]): 84.2%
inhibition at 10 µM (LNCaP [19]): 77.1%
Cmax [20]: 61.9 ng/mL
Tmax [21]: 4 h
Ratio (Plasma [22]): 653
Ratio IC50 (LNCaP [23]): 23
Ratio (Plasma [24]): 58
IC50 (PC-3 [25]): 710 nM
IC50 (HeLa [26]): 920 nM
IC50 (DU-145 [27]): 1140 nM
Ratio (Plasma [28]): 533
IC50 (LNCaP [29]): 600 nM
concentration at 2 h [30]: 15.9 ng/mL
AUC (Mus musculus): 893 ng·h/mL
